OX1R antag-1: OX1R (HCRTR1) antagonists, primary screen, fluorescence, CHO/OX1R cells, Fluo-8 calcium, orexin A | Orexin/Hypocretin receptor type 1 (Homo sapiens), O43613 | Fluo-8 calcium fluorescence | inhibition, % at 5 µM | actives 0.43% (n = 330,000) | AID 434989, 2010;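 active = inhibition above its plate's threshold, mean inhibition of all tested compounds on the plate plus 3 SD, cut at about 37% in these data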
Target sequence (O43613 whole entry, looked up): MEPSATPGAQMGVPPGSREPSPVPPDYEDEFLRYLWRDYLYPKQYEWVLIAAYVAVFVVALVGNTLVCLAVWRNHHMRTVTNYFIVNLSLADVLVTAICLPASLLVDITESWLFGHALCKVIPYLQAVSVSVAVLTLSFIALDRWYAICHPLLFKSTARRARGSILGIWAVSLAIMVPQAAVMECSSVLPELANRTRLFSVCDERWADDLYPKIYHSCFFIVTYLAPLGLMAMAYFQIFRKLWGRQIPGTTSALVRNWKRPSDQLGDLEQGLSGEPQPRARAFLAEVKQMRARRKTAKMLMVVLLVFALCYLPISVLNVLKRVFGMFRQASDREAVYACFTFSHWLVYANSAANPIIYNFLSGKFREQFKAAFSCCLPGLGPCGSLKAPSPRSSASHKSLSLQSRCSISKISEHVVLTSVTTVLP
CHO-K1 Ca ag: counter-screen for M1 agonists: effect in parental CHO-K1 cells. actives 0.48% (n = 360,000). Fluo-8 calcium fluorescence; scaled to maximal ATP response, vehicle zero. activation, % at 3 µM; in the data active = activation above about 15%;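 note: untransfected CHO-K1 host cells lacking M1 receptor as counterscreen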
CHO-K1 Ca antag: nonselective inhibitor or artifact in parental CHO-K1 cells. actives 0.6% (n = 360,000). ATP-induced calcium, Fluo-8 fluorescence. inhibition, % at 3 µM. AID 602250;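 active = inhibition above a per-plate cutoff, the plate's mean sample inhibition plus 3 SD, cut at about 24% in these data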
CHO-K1 Ca PAM: nonselective calcium activators in parental CHO-K1 cells, primary screen, counter-screen for M1 PAM project, cell-based, Fluo-8 calcium fluorescence, full deck, 1536-well. actives 0.02% (n = 360,000). ATP EC20; 0% at ATP EC20, 100% at ATP max. AID 602247, 2012. activation, % at 3 µM;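 active = activation above the run cutoff, the mean activation of all test compounds plus 3 SD, cut at about 40% in these data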;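 note: peak over basal fluorescence ratio in a 140 s read after ATP addition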
CHO parental Ca: ATP-evoked calcium signal inhibitors, parental CHO, primary screen, counter-screen for OX1R antagonist project, cell-based, fluorescence, Fluo-8 calcium dye | inhibition, % at 5.6 µM | parental CHO-K1, ATP-induced calcium, Fluo-8 fluorescence | actives 0.63% (n = 330,000);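 active = inhibition above that plate's mean sample inhibition plus 3 SD, cut at about 26% in these data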
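Material – parental CHO cells · Reagent – ATP stimulus · Compound – single nominal dose of 5.6 µM per compound · Detection – Fluo-8 fluorescence · Read-out basis – percent inhibition of calcium signal · Controls – ATP-challenged DMSO wells low, unchallenged DMSO wells high · Repeats – no replicates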
OX1R antag-2: antagonists of human orexin 1 receptor (OX1R) | Orexin/Hypocretin receptor type 1 (Homo sapiens), O43613 | OX1R-expressing cells, FRET antagonist read-out | inhibition, % at 6.6 µM | actives 1.8% (n = 330,000) | AID 485270, 2010; in the data active = inhibition mostly above about 38%, no sharp cut-off; inactive = mostly below about 40%
A number is an active result; – = inactive; · = not tested or not shown. This is a sample that favours compounds with a hit; in the whole collection about 2.9% have one here.

SMILES	OX1R antag-1	CHO-K1 Ca ag	CHO-K1 Ca antag	CHO-K1 Ca PAM	CHO parental Ca	OX1R antag-2
COc1cc(C2=NOC(C(=O)Nc3c(C)n(C)n(-c4ccccc4)c3=O)C2)cc(OC)c1OC (stereo unspecified)	–	–	–	–	–	–
CCN1/C(=C/c2ccc3ccccc3[n+]2CCCS(=O)(=O)[O-])C=Cc2cc(C)ccc21	·	–	–	–	·	·
COc1ccc(-c2cc(-c3ccccc3O)[nH]n2)cc1OC	–	–	25	–	–	–
C/C(=N\O)C(=O)NCc1ccncc1	–	–	25	–	–	–
Cc1ccc(-n2c(SCC(=O)N3CC(=O)Nc4ccccc43)nc3ccccc3c2=O)cc1C	–	–	–	–	–	72.3
CC(C)(C)C(=O)NCc1ccc(C(=O)CN2C(=O)NC3(CCCC3)C2=O)s1	·	–	–	–	·	·
Cc1cc(C)n2ncc(-c3cccc(Br)c3)c2n1	–	–	–	–	–	–
CCN(CC)c1ccc2cc(-c3nnc(-c4ccncc4)o3)c(=O)oc2c1	·	19	–	–	·	·
O=C(Nc1ccccc1)Nc1ccc2nnsc2c1	–	18	25	–	–	–
Cc1sc2ncnc(NCCCN3CCCC3=O)c2c1C	–	18	–	–	–	–
CCc1ccccc1NC(=O)Nc1cc(F)ccc1F	–	25	–	–	–	–
Cc1ccc2c(c1)c1c(n2CCc2ccc(C)nc2)CCN(C)C1	–	–	–	–	–	–
CC(=O)OCCN1C(=O)c2cccc3cc([N+](=O)[O-])cc(c23)C1=O	–	·	·	·	–	69.3
CCCc1nc(NCc2ccccn2)c2nnn(Cc3ccccc3F)c2n1	–	–	30	–	–	–
CN(CC(=O)Nc1cccc(S(=O)(=O)N2CCCC2)c1)CC(=O)Nc1ccc(Cl)c(C(F)(F)F)c1	–	–	32	–	54	–
O=C1c2ccc(Oc3ccc([N+](=O)[O-])cc3)cc2C(=O)N1CCCO	–	–	–	–	–	–
Cc1ccccc1C(=O)c1cccn1CC(=O)NC1CCCC(C)C1C (stereo unspecified)	–	–	–	–	–	40
O=C(c1coc(=O)c2ccccc12)N1CCN(Cc2ccccc2)CC1	–	–	–	–	–	–
CC(OC(=O)c1cc(S(=O)(=O)N(C)c2ccccc2)ccc1Cl)C(=O)Nc1ccc2c(c1)OCCO2 (stereo unspecified)	–	–	–	–	–	46
CN1CC(=O)N/C1=N\C(=O)Nc1ccc(O)cc1	–	–	–	–	–	–
O=C(Nc1ccc(Cl)cc1)c1ccc2snnc2c1	–	–	–	–	–	–
CCOC(=O)c1ccc(NC(=S)NCCc2ccccc2)cc1	–	–	–	–	60	–
Oc1ccccc1-c1cc(-c2ccc3c(c2)OCCO3)n[nH]1	–	–	–	–	–	59
O=[N+]([O-])c1cc(-c2ccc(/C=N\n3cnnc3)o2)cc([N+](=O)[O-])c1	–	–	–	–	–	69
Cc1ccc(NS(=O)(=O)c2ccc(Cl)c(C(=O)Nc3ccccc3-c3nc4ccccc4[nH]3)c2)cc1C	–	–	–	–	–	–
SMILES	OX1R antag-1	CHO-K1 Ca ag	CHO-K1 Ca antag	CHO-K1 Ca PAM	CHO parental Ca	OX1R antag-2
O=C1c2ccc([N+](=O)[O-])cc2C(=O)N1CNc1ccccn1	–	–	–	–	–	61.3
COc1ccccc1OCC(=O)Nc1ccccc1C(=O)NCc1cccnc1	–	–	–	–	–	–
COc1cc(/C=C2\SC(=O)NC2=O)ccc1Oc1ccc([N+](=O)[O-])cn1	–	–	–	–	–	52.7
CCOc1ccc(S(=O)(=O)N2CCCCC2)cc1NC(=O)c1c(CC)noc1C	–	–	–	–	–	–
O=C(O)CCn1c(SCc2cccc3ccccc23)nc2ccccc21	–	–	–	–	–	68
O=C1NC(Cc2ccccc2)c2nc3cc(F)c(F)cc3c(=O)n2-c2cc3ccccc3cc21 (stereo unspecified)	·	–	–	–	·	·
CCCC1/C(=N/O)CC(c2ccccc2)NC1c1ccccc1 (stereo unspecified)	–	18	37	–	–	–
CCN(Cc1ccccc1)C(=O)COc1cc(=O)n(CC)c2ccccc12	–	–	–	–	–	58
N#Cc1nc(-c2ccccc2Cl)oc1NCC1CCCO1 (stereo unspecified)	–	–	25	–	–	–
COc1ccc(Br)cc1/C=C1\Oc2ccccc2NC1=O	–	–	–	–	–	–
COc1cccc(S(=O)(=O)N(C)C[C@H]2OCc3cn(nn3)CCCC(=O)N([C@H](C)CO)C[C@@H]2C)c1	·	–	–	–	·	·
COc1cc(C(=O)COC(=O)c2c(C)noc2C)cc(OC)c1OC	–	–	–	–	–	–
COc1cccc(NC(=O)C2(C)CCN2C(=O)Cc2cccc3ccccc23)c1 (stereo unspecified)	·	–	–	–	·	·
COc1ccccc1/C=N/NC(=O)c1cccc(OC(F)(F)C(F)F)c1	–	–	–	–	–	–
CC(C)NC(=S)N/N=C/c1cccnc1	–	–	–	–	–	–
COC(=O)C1=C(C(=O)OC)C2C=CC1C1C(OC(C)=O)C(OC(C)=O)C21 (stereo unspecified)	·	–	–	–	·	·
CCN1/C(=C/c2ccc3cc(C)ccc3[n+]2C)Sc2ccc3sccc3c21	·	–	–	–	·	·
CC(NC(=O)c1ccc(Cl)cc1)c1nnc(SCC(=O)NC2=NCCS2)n1C (stereo unspecified)	–	–	–	–	–	–
Cc1c(NC(=O)c2ccc(S(=O)(=O)N3CCOCC3)cc2)cccc1[N+](=O)[O-]	–	–	–	–	–	–
COCc1cc(C)nc2sc3c(=O)n(Cc4ccco4)nnc3c12	·	–	26	–	·	·
CSc1ccc(CN(C)Cc2cc(=O)oc3c(C)c(C)ccc23)cc1	–	–	–	–	52.8	–
CCOC(=O)c1[nH]c(C)c(C(=O)N2CCN(c3ccccc3OC)CC2)c1C	–	–	–	–	–	–
N#CC1=C(N)Oc2cc(N)ccc2C1c1cccc(F)c1 (stereo unspecified)	–	–	–	–	–	–
CCOc1ccccc1N(CC(=O)NCCSc1ccccn1)S(=O)(=O)c1ccc(C)cc1	–	–	–	–	–	41.8
Cc1ccc(CNC(=O)c2ccc(NC(=O)CCS(=O)(=O)c3cccs3)cc2)cc1	–	–	–	–	98.5	–
Cc1onc(-c2c(Cl)cccc2Cl)c1C(=O)N1CCc2ccccc21	–	–	–	–	–	40
CC1CN(C(=O)COC(=O)c2cc(=O)c3ccccc3o2)CC(C)O1 (stereo unspecified)	–	–	–	–	–	–
Cc1nc(CS(=O)(=O)c2ccc(Cl)cc2)sc1C(=O)O	–	–	–	–	–	–
